Assay results as given in ChEMBL document CHEMBL1157063, “Gymnochromes E and F, cytotoxic phenanthroperylenequinones from a deep-water crinoid, Holopus rangii” (J Nat Prod, 2010).
pIC50: −log10 of the molar value. ≈ marks a conversion by molar mass, not a printed value. Calls of active or inactive are those of the source. The rule behind the calls is not given here.

What was measured:
Staphylococcus aureus [1] = test: Antibacterial activity against Staphylococcus aureus after 18 hrs by microdilution broth method; assay type: functional
Outline: (§1)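 Reference strains: S. aureus ATCC 29213, methicillin-resistant S. aureus ATCC 700787, P. aeruginosa ATCC 27853 and C. albicans ATCC 44506. Method as previously described elsewhere.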

[2] = target: Induced myeloid leukemia cell differentiation protein Mcl-1 (Homo sapiens, UniProt Q07820); test: Inhibition of MCL1 binding to Bak by FRET assay
DLD-1 [3] = test: Cytotoxicity against human DLD1 cells at 6.4 uM after 48 hrs by MTT assay; assay type: functional, cell-based
Staphylococcus aureus [4] = test: Antibacterial activity against methicillin-resistant Staphylococcus aureus after 18 hrs by microdilution broth method; assay type: functional; outline: as §1
PANC-1 [5] = test: Cytotoxicity against human PANC1 cells at 6.4 uM after 48 hrs by MTT assay; assay type: functional, cell-based
NCI/ADR-RES [6] = test: Cytotoxicity against human NCI/ADR-RES cells at 5.2 uM after 48 hrs by MTT assay; assay type: functional, cell-based
Pseudomonas aeruginosa = test: Antibacterial activity against Pseudomonas aeruginosa after 18 hrs by microdilution broth method; assay type: functional, organism-based; outline: as §1
NCI/ADR-RES [7] = test: Cytotoxicity against human NCI/ADR-RES cells after 48 hrs by MTT assay; assay type: functional, cell-based
Outline: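 NCI/ADR-RES (formerly MCF-7/ADR) is a multidrug-resistant human ovarian carcinoma line from the NCI-Frederick tumor/cell line repository. It was scored for inhibition of proliferation using a previously described protocol. Each sample was run at least three times to derive the final IC50.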

PANC-1 [8] = test: Cytotoxicity against human PANC1 cells at 5.2 uM after 48 hrs by MTT assay; assay type: functional, cell-based
Histone deacetylase 1 = Histone deacetylase 1 (Homo sapiens, UniProt Q13547); test: Inhibition of human HDAC1 assessed as [3H]acetate release after 90 mins by scintillation counting
DLD-1 [9] = test: Cytotoxicity against human DLD1 cells at 5.2 uM after 48 hrs by MTT assay; assay type: functional, cell-based
Candida albicans = test: Antifungal activity against Candida albicans after 18 hrs by microdilution broth method; assay type: functional, organism-based; outline: as §1

Induced myeloid leukemia cell differentiation protein Mcl-1, sequence (Q07820 whole entry): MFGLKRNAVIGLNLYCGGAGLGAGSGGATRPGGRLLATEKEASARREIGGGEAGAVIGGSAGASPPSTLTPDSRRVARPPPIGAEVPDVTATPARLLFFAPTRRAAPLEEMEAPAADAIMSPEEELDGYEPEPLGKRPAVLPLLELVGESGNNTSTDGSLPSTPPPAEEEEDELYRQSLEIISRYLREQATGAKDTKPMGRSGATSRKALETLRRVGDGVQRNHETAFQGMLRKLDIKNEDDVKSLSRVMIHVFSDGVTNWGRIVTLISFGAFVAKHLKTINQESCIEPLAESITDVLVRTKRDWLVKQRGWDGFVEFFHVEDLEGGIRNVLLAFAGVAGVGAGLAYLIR
Histone deacetylase 1, sequence (Q13547 whole entry): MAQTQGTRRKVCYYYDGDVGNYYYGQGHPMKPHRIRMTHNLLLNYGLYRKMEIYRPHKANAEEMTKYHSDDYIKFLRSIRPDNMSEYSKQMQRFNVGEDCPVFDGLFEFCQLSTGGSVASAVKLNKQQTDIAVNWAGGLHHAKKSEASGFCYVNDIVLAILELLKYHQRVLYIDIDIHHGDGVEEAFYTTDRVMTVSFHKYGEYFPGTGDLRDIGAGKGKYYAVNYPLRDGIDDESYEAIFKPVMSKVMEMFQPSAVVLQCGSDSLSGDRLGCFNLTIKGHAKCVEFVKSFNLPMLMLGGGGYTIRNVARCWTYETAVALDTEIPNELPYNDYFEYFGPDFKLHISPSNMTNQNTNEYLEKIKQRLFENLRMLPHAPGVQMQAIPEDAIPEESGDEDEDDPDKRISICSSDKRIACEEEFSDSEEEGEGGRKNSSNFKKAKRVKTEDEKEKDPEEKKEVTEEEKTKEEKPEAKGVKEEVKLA

| SMILES | Activity (Staphylococcus aureus [1]) | Activity [2] | Activity (DLD-1 [3]) | Activity (Staphylococcus aureus [4]) | Activity (PANC-1 [5]) | Activity (NCI/ADR-RES [6]) | Activity (Pseudomonas aeruginosa) | Activity (NCI/ADR-RES [7]) | Activity (PANC-1 [8]) | Activity (Histone deacetylase 1) | Activity (DLD-1 [9]) | Activity (Candida albicans) | MIC (Staphylococcus aureus [1]) [µg/mL] | MIC (Staphylococcus aureus [4]) [µg/mL] | pIC50 (NCI/ADR-RES [7]) | pIC50 (Histone deacetylase 1) | pIC50 [2] |
| --- | --- | --- | --- | --- | --- | --- | --- | --- | --- | --- | --- | --- | --- | --- | --- | --- | --- |
| O=C(O)c1cc(O)c2c(c1)C(=O)c1cc(O)c(Br)c(O)c1C2=O | inactive | inactive | inactive | inactive | inactive | inactive | inactive | inactive | inactive | inactive | inactive | inactive |  |  |  |  |  |
| CCC[C@@H](O)Cc1c(Br)c(O)c2c(=O)c3c(O)cc(O)c4c5c(O)cc(O)c6c(=O)c7c(O)c(Br)c(C[C@H](C)O)c8c1c2c(c34)c(c65)c78 [GYMNOCHROME E] |  |  | inactive |  | inactive |  | inactive |  |  |  |  | inactive | 25 (≈ 32.1 µM) | 25 (≈ 32.1 µM) | 5.46 | 4.96 |  |
| O=C(O)c1cc(O)c2c(c1)C(=O)c1cc(O)cc(O)c1C2=O | inactive | inactive | inactive | inactive | inactive | inactive | inactive | inactive | inactive | inactive | inactive | inactive |  |  |  |  |  |
| CCC[C@@H](O)Cc1c(Br)c(O)c2c(=O)c3c(O)c(Br)c(O)c4c5c(O)c(Br)c(O)c6c(=O)c7c(O)c(Br)c(C[C@H](O)CCC)c8c1c2c(c34)c(c65)c78 [GYMNOCHROME F] |  |  |  |  |  | inactive | inactive |  | inactive |  | inactive | inactive | 12.5 (≈ 13 µM) | 12.5 (≈ 13 µM) |  |  | 5.48 |
